Assay type in all cases: cell-based
For assay [1], the target named is T1, Estrogen receptor (Homo sapiens) (UniProt P03372).
T1 sequence (whole entry): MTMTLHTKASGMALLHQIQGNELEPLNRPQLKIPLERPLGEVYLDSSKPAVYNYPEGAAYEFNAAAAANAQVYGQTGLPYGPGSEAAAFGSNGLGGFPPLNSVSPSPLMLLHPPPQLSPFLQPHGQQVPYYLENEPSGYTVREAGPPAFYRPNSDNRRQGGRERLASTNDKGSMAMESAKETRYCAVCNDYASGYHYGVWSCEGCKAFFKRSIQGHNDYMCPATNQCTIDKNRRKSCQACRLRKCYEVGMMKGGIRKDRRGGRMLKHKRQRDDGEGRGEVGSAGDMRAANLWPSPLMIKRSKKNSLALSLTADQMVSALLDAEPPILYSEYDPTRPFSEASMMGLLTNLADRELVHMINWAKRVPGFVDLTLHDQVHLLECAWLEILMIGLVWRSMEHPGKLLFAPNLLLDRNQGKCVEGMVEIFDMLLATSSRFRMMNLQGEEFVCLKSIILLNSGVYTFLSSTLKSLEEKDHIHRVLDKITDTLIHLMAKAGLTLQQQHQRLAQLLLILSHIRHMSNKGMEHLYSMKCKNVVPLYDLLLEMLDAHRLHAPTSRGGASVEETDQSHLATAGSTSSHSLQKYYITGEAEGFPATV
The experiment in a line: Activation of human estrogen receptor alpha expressed in HEK293 cells at 10 uM by beta-galactosidase reporter gene assay relative to 3,17 beta-estradiol. The procedure, abridged: (§1)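 HEK293 cells seeded a day ahead in phenol-free DMEM with 5% delipidated FBS. Calcium phosphate transfection for 4 h with 5 ng ERα or ERβ expression vector, 75 ng pERE2TATA-LUC reporter and 20 ng pCMVβ control. Test compound at 10 µM (vehicle 0.1% v/v) for 24 h. Luciferase normalized to β-galactosidase. Activity = 100% × (test − vehicle)/(10 nM E2 − vehicle). Mean of ≥3 independent transfections.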

For assay [2], the target named is Estrogen receptor beta (Homo sapiens) (UniProt Q92731). The experiment in a line: Activation of human estrogen receptor beta expressed in HEK293 cells at 10 uM beta-galactosidase reporter gene assay relative to 3,17-beta-estradiol. The procedure, abridged: as §1
Sequence of Estrogen receptor beta (Homo sapiens) (Q92731 whole entry): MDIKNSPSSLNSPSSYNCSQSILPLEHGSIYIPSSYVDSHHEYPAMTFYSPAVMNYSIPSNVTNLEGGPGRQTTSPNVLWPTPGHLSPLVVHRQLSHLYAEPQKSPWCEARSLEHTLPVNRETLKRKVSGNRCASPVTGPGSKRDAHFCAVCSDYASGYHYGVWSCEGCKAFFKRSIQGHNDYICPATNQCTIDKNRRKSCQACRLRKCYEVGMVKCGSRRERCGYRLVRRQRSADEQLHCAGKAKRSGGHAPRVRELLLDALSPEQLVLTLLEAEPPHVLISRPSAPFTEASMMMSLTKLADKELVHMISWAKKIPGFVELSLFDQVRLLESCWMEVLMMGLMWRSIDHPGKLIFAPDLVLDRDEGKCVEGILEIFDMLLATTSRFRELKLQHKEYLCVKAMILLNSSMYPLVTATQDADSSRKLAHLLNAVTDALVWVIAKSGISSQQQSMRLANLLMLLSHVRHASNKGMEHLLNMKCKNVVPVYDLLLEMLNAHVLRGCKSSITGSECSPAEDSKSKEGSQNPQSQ
(Reporter assays use an easily measured gene product as a stand-in for the process of interest.)

The target of assay [3] is T1, Estrogen receptor (Homo sapiens). The experiment in a line: Activation of human estrogen receptor alpha expressed in HEK293 cells at 10 uM beta-galactosidase reporter gene assay relative to control. The procedure, abridged:
(§2)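 Luciferase reporter in transiently transfected HEK293 cells. Cells received 5 ng ERα or ERβ vector, ERE2-TATA luciferase reporter and pCMVβ by calcium phosphate for 4 h. Compound at 10 µM for 24 h in phenol-free medium with delipidated serum. β-Gal-normalized luciferase expressed as fold activation over vehicle (0.1% v/v). Means ± SEM of ≥3 transfections.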

Assay [4] shares this target. The experiment in a line: Activation of human estrogen receptor alpha expressed in HEK293 cells at 10 uM in presence of ICI-182780 beta-galactosidase reporter gene assay relative to control. In outline:
(§3)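 Antagonism format: transfection as for the agonist assay (ERα or ERβ vector, ERE2-TATA-LUC, pCMVβ; 4 h). Medium then contained 10 µM compound plus 1000 nM ICI-182,780 or vehicle for 24 h. β-Gal-normalized luciferase given as fold activation relative to vehicle. Means ± SEM of ≥3 independent transfections.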

The target of assay [5] is Estrogen receptor beta (Homo sapiens) (UniProt Q92731). The experiment in a line: Activation of human estrogen receptor beta expressed in HEK293 cells at 10 uM beta-galactosidase reporter gene assay relative to control. In outline: as §2
Assay [6] shares this target. The experiment in a line: Activation of human estrogen receptor beta expressed in HEK293 cells at 10 uM in presence of ICI-182781 beta-galactosidase reporter gene assay relative to control. The procedure, abridged:
as §3

`O=C(CCc1ccccc1)CC(=O)Cc1ccccc1`: the Activity in assay [1] was found to be 24.3%; in assay [2] it was 1.4%; in assay [3] it was 8.7; in assay [4], 1.

As to `COc1ccc(CC2CC(CCc3ccccc3)=NO2)cc1` (single isomer, unassigned; 50b), the results for the Activity in assay [1] and in assay [2] were 16.1% and 13.2%, respectively.

Consider `Fc1ccc(CC2CC(CCc3ccccc3)=NO2)cc1` (single isomer, unassigned), for which the Activity in assay [1] amounted to 28.9%; in assay [2], 7.4%.

Regarding `c1ccc(CCC2CC(Cc3ccccc3)=NO2)cc1` (stereo unspecified), the results for the Activity in assay [1] and in assay [2] were 7% and 1.2%, respectively.

As for `c1ccc(CCC2CC(c3ccccc3)=NO2)cc1` (single isomer, unassigned; 10a), the Activity in assay [1] came to 22.8%; in assay [2], 8.5%.

With `O=C(CC(=O)Cc1ccccc1)Cc1ccccc1`, the Activity was 4.3% in assay [1] and 0.1% in assay [2].

`COc1ccc(CC(O)CC(=O)CCc2ccccc2)cc1` (single isomer, unassigned; 54b): the Activity turned out to be 1.3% in assay [1] and 1.2% in assay [2].

On to `O=C(CCc1ccccc1)CC(O)c1ccccc1` (single isomer, unassigned; 23b), for which the results for the Activity in assay [1] and in assay [2] were 25.3% and 2.8%, respectively.

Regarding `c1ccc(CCC2=NOC(CCc3ccccc3)C2)cc1` (single isomer, unassigned; 18b), the Activity in assay [1] was 43.9%; in assay [2] it was -0.4%; in assay [3], 126; in assay [4], 1.

Take `COc1cc2ccccc2cc1CC(CC(=O)Cc1ccc2ccccc2c1)OC` (stereo unspecified): the Activity in assay [1] was 14.8%; in assay [2], 2%.

Consider `O=C(CC(O)Cc1ccccc1)c1ccccc1` (stereo unspecified), for which the Activity came out at 5.3% in assay [1] and 16.9% in assay [2].

In the case of `c1ccc(CCC2=NOC(Cc3ccccc3)C2)cc1` (stereo unspecified), the Activity in assay [1] was determined as 38.2%; in assay [2], 1.3%.

On to `CS(C)=C(C(=O)CCCc1ccccc1)C(=O)c1ccccc1`, for which the Activity was -6% in assay [1] and 0% in assay [2].

As to `COc1ccccc1CC(=O)CC(Cc1cccc2ccccc12)OC` (single isomer, unassigned; 63a), the Activity in assay [1] and in assay [2] was 0% throughout.

`Oc1cccc(CCC2=NOC(Cc3ccccc3)C2)c1` (stereo unspecified): the Activity in assay [1] was 15.7%; in assay [2] it was -2.5%.

As for `COC(CC(=O)Cc1cccc2ccccc12)Cc1cccc2ccccc12` (single isomer, unassigned; 64b), the Activity came out at 23.9% in assay [1], 0.4% in assay [2], 26.1 in assay [3] and 1.1 in assay [4].

`COc1ccccc1CC(CC(=O)Cc1ccc2ccccc2c1)OC` (stereo unspecified): the Activity was determined as 0.2% in assay [1] and 0.1% in assay [2].

Consider `COC(CC(=O)Cc1ccccc1)c1ccccc1` (stereo unspecified), for which the Activity in assay [1] is 4.9%; in assay [2] it was -1.2%.

In the case of `COC(CC(=O)Cc1ccccc1)Cc1ccc2ccccc2c1` (racemic), the Activity in assay [5] stood at 4.2; in assay [1], 48.1%; in assay [2] it was 4.7%; in assay [3], 22.9; in assay [4], 1.6; in assay [6] it was 0.7.

On to `CS(C)=C(C(=O)Cc1ccccc1)C(=O)Cc1ccccc1`, for which the Activity in assay [1] was 0.5%; in assay [2] it was -0.4%.

As for `Fc1ccc(CC2CC(CCc3ccccc3)=NO2)cc1` (stereo unspecified), the Activity in assay [1] was determined as 99.2%; in assay [2] it was 11.2%.

Regarding `O=C(CCc1ccccc1)CC(O)Cc1ccc2ccccc2c1` (single isomer, unassigned; 57a), the figures for the Activity in assay [1] and in assay [2] were 12.4% and 6.4%, respectively.

Turning to `COC(CCc1ccccc1)CC(=O)c1ccccc1` (stereo unspecified), the Activity came to 38.1% in assay [1] and 25.8% in assay [2].

Turning to `COC(CC(=O)Cc1ccc(F)cc1)Cc1cccc2ccccc12` (single isomer, unassigned; 62a), the Activity in assay [1] was 0.2%; in assay [2], -0.6%.

With `c1ccc(CC2=NOC(Cc3ccccc3)C2)cc1` (single isomer, unassigned; 14b), the Activity in assay [1] is 0%; in assay [2], 0.3%.

For the molecule `COc1ccc(CC(O)CC(=O)CCc2ccccc2)cc1` (single isomer, unassigned; 54a), the Activity in assay [1] was 1.6%; in assay [2], -0.8%.

As for `O=C(CCCc1ccccc1)CC(O)c1ccccc1` (single isomer, unassigned; 24b), the Activity in assay [1] worked out at 59.3%; in assay [2], 28.2%.

Take `O=C(CCCc1ccccc1)CC(=O)CCc1ccccc1`: the Activity was 6.1% in assay [1] and -1.5% in assay [2].

For the molecule `Oc1ccc(CC2CC(CCc3ccccc3)=NO2)cc1` (single isomer, unassigned; 69b), the results for the Activity in assay [1] and in assay [2] were 105% and 42.4%, respectively.

As for `O=C(Cc1ccccc1)CC(O)c1ccccc1` (stereo unspecified), the Activity in assay [1] amounted to 0.8%; in assay [2], 1.6%.

For `c1ccc(CCCC2=NOC(CCc3ccccc3)C2)cc1` (stereo unspecified), the Activity was determined as 67.6% in assay [1] and 15.5% in assay [2].

Take `COC(CC(=O)Cc1ccccc1)Cc1ccccc1` (stereo unspecified): the Activity in assay [1] worked out at 1.4%; in assay [2], 0.3%.

Regarding `COC(CCc1ccccc1)CC(=O)CCCc1ccccc1` (stereo unspecified), the Activity in assay [1] is 3.1%; in assay [2], -14.6%.

As to `c1ccc(CC2=NOC(Cc3ccccc3)C2)cc1` (single isomer, unassigned; 14a), the Activity was -1.3% in assay [1] and -0.2% in assay [2].

With `Oc1ccc(CC2CC(CCc3ccccc3)=NO2)cc1` (single isomer, unassigned; 69a), the Activity in assay [1] amounted to 34.2%; in assay [2], 9.1%.

Turning to `Oc1cccc(CCC2=NOC(Cc3ccccc3)C2)c1` (single isomer, unassigned), the Activity in assay [1] was determined as 19.2%; in assay [2], 6.7%.

As to `O=C(CCc1ccccc1)CC(=O)CCc1ccccc1`, the results for the Activity in assay [1] and in assay [2] were 0.6% and 0.3%, respectively.

On to `O=C(CCCc1ccccc1)CC(O)c1ccccc1` (single isomer, unassigned; 24a), for which the results for the Activity in assay [1] and in assay [2] were 91.4% and 147%, respectively.

Source of the values: ChEMBL document CHEMBL1150775, “Synthesis and evaluation of estrogen agonism of diaryl 4,5-dihydroisoxazoles, 3-hydroxyketones, 3-methoxyketones, and 1,3-diketones: a compound set forming a 4D molecular library” (J Med Chem, 2008).
